Only some compounds are listed: those with a hit (about 4% of all), similar ones and a draw of the others.
Granule exo inh: lytic granule exocytosis inhibition. AID 651702. 360,000 compounds, 0.66% hits. inhibition, % at 10 µM. TALL-104 LAMP-1 surface exposure, flow cytometry; cells stimulated with thapsigargin and PMA;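 active = inhibition above about 55%, limit read from the data; inconclusive = no clear call, values can overlap the other calls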
ABHD5 PLIN5 PPI: inhibitors of human ABHD5-perilipin-5 interaction | Q00G26+Q8WTS1 | Split G. princeps luciferase complementation, luminescence, 4 h | inhibition, % at 4 µM | 360,000 compounds, 0.78% hits;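 active = inhibition above the mean inhibition across every tested compound plus 3 SD, cut at about 22% in these data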
UPR XBP1 act: adaptive UPR (XBP1) activation; activation, % at 20 µM; 330,000 compounds, 0.33% hits; CHO-XBP1 luciferase reporter, IRE1-XBP1 UPR activation, luminescence; percent of tunicamycin response, DMSO as zero;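 active = versus positive control, 20 µM dose yields 30% or more activation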
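Material: CHO cell line with stable XBP1 luciferase reporter; buffer or medium: F12 medium containing 10% fetal bovine serum; compound: single point, 20 µM final compound, 1% DMSO; incubation: 6 h treatment, 37 °C; measured by: glow luminescence from Steady-Glo reagent; evaluation: activation, % of tunicamycin; control set: tunicamycin high, DMSO low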
Mdm2 MdmX PPI: human Mdm2/MdmX binding inhibition | O15151+Q00987 | SaOS-2 split-luciferase Mdm2/MdmX complementation, luminescence | inhibition, % at 8 µM | 330,000 compounds, 3% hits;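 active = inhibition of at least 50% at 8 µM in the primary screen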
Target sequence (O15151 whole entry, looked up): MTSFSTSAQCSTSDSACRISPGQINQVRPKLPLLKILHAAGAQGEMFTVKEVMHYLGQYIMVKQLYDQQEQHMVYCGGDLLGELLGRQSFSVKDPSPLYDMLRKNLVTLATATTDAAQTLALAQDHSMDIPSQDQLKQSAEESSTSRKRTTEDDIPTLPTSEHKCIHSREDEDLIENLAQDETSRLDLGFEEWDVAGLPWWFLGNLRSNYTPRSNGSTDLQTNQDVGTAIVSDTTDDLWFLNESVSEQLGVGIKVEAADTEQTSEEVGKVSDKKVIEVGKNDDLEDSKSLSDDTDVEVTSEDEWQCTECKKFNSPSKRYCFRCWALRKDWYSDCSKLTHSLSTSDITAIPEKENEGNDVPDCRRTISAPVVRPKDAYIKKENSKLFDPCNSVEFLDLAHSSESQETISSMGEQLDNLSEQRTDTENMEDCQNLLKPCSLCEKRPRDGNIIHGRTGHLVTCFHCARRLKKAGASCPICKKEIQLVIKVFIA
Target sequence (Q00987 whole entry, looked up): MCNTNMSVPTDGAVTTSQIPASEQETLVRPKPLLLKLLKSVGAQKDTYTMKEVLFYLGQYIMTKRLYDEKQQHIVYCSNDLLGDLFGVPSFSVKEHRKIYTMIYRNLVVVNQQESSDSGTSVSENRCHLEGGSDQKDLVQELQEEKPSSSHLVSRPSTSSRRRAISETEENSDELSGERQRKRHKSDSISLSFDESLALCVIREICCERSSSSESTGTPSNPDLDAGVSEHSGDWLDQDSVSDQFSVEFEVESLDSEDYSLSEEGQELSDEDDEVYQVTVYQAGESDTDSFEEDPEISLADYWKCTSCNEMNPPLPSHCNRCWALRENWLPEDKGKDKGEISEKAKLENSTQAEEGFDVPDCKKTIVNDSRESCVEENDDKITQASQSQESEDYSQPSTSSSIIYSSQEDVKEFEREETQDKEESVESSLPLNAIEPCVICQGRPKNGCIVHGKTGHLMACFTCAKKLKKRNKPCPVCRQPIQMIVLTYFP
CHOP UPR activ: apoptotic UPR (CHOP) activation; CHO-CHOP luciferase reporter, luminescence; percent of tunicamycin response over DMSO baseline; activation, % at 10 µM; 330,000 compounds, 0.34% hits;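 active = at 10 µM dose, activation of 40% or more, normalized to positive control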
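measured by = luciferase luminescence | assay system = CHO-CHOP cells, stable luciferase reporter of PERK-eIF2a-CHOP signalling | amount = 500 reporter cells seeded per well | timing = 6 h compound exposure at 37 °C after overnight seeding | controls = positive tunicamycin 10 µg/mL, negative DMSO alone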
Mdm2-MdmX conf: human Mdm2/MdmX binding inhibition, confirmed | 10,000 compounds, 55% hits | shares compounds with Mdm2 MdmX PPI | luminescent assay | inhibition, % at 8 µM; in the data active = inhibition above about 40%
FLuc counter: inhibits full-length luciferase, flagging false Mdm2/MdmX hits | shares compounds with Mdm2 MdmX PPI | SaOS-2 full-length luciferase counterscreen, luminescence | inhibition, % at 8 µM | 6,200 compounds, 77% hits | AID 504607;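 active = mean inhibition at 8 µM reaching about 37%, which flags the compound as non-specific, limit read from the data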;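 also: p53-null SaOS-2 cells with luciferase driven by a doxycycline-inducible promoter; compound on cells about two nights before reading with doxycycline added after day one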
ABHD5-PLIN5 conf: ABHD5-PLIN5 interaction inhibition, confirmed; shares compounds with ABHD5 PLIN5 PPI; AID 651612; 2,200 compounds, 67% hits; inhibition, % at 4 µM; biochemical ABHD5-PLIN5 interaction, luminescence; in the data active = inhibition above about 23%
HNF4 counter: active in HNF4 split-luciferase counter-screen for ABHD5-PLIN5 inhibitors | AID 651674 | shares compounds with ABHD5 PLIN5 PPI | 2,200 compounds, 77% hits | HNF4 dimerization, luminescence, biochemical | inhibition, % at 4 µM;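 active = mean inhibition across replicate wells exceeding the computed hit threshold, cut at about 13% in these data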;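 also: light from luciferase halves that rejoin when HNF4 fusion proteins dimerize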
Granule exo CP1: lytic granule exocytosis inhibition; shares compounds with Granule exo inh; 1,500 compounds, 11% hits; inhibition, % at 10 µM; TALL-104 cells, LAMP-1 externalization, flow cytometry; stimulated with PMA plus thapsigargin; in the data active = inhibition above about 60%
Of the large screens only hits and unclear results are named; the others gave an inactive call (follow-up assays come after a bar, where shown).

C#CCOCCOCCOCCNc1nc(N2CCN(C(=O)CCCCCCCCCCNC(=O)Cn3cc(C[C@@H](C)O)nn3)CC2)nc(N2CCN(C(=O)CCCCCCCCCCNC(=O)[C@@H]([C@H](C)O)n3cc(C)nn3)CC2)n1	ABHD5 PLIN5 PPI 97, Mdm2 MdmX PPI 54 | Mdm2-MdmX conf inactive | ABHD5-PLIN5 conf inactive | HNF4 counter inactive
CC1=CC(C)(C)Nc2ccc(OC(=O)C(C)N3C(=O)c4ccccc4C3=O)cc21 (configuration not stated)	ABHD5 PLIN5 PPI 58, Mdm2 MdmX PPI 56 | Mdm2-MdmX conf inactive | ABHD5-PLIN5 conf 90 | HNF4 counter 24
COc1ccc(OC)c(Nc2cc(C)nc3ccc(C)cc23)c1	Granule exo inh 56, Mdm2 MdmX PPI 68 | Mdm2-MdmX conf 58 | FLuc counter 48 | Granule exo CP1 inactive
CCN(CC)c1ccc(/C=N/N(c2ccccc2)c2ccccc2)c(O)c1	none
Cc1cccn2c(=O)c3cc(C(=O)NCCc4ccccc4)c(=N)n(Cc4ccco4)c3nc12	Granule exo inh 77.6, ABHD5 PLIN5 PPI 25.5, Mdm2 MdmX PPI 100.5 | Mdm2-MdmX conf 92.2 | FLuc counter inactive | ABHD5-PLIN5 conf inactive | HNF4 counter 17.0 | Granule exo CP1 inactive
CCOC(=O)/C=C/S(=O)(=O)c1ccc(NC(C)=O)cc1	ABHD5 PLIN5 PPI 77, Mdm2 MdmX PPI 68 | Mdm2-MdmX conf 53 | FLuc counter inactive | ABHD5-PLIN5 conf 78 | HNF4 counter 109
O=c1[nH]c(N/N=C/c2ccccc2Br)nnc1-c1ccccc1	none
CCN1/C(=C/c2ccc3ccccc3[n+]2CC)C=Cc2ccccc21	ABHD5 PLIN5 PPI 41, Mdm2 MdmX PPI 89 | Mdm2-MdmX conf 81 | FLuc counter inactive | ABHD5-PLIN5 conf 55 | HNF4 counter 53
CCOC(=O)Nc1ccc2c(c1)N(C(=O)CCN(CC)CC)c1ccccc1S2=O (configuration not stated)	Granule exo inh 73, ABHD5 PLIN5 PPI 23, Mdm2 MdmX PPI 67 | Mdm2-MdmX conf 53 | FLuc counter inactive | ABHD5-PLIN5 conf inactive | HNF4 counter 78 | Granule exo CP1 inactive
O=C1OC(c2ccccc2)=NC12CC2c1ccc(Cl)cc1 (configuration not stated)	none
COc1cc(O)c(C(C)=O)c(OC)c1	none (no result: UPR XBP1 act, Mdm2 MdmX PPI, CHOP UPR activ)
COc1ccc(CCNC(=O)/C=C/c2ccc3ccccc3n2)cc1OC	ABHD5 PLIN5 PPI 25, Mdm2 MdmX PPI 58 | Mdm2-MdmX conf 69 | FLuc counter 54 | ABHD5-PLIN5 conf 32 | HNF4 counter 18
O=c1[nH]c(-c2ccccc2)cnc1-c1ccccc1	none
CCc1nccn1C(=O)c1cnn2c(C(F)F)cc(-c3ccc(C)cc3)nc12	Granule exo inh 89.3, Mdm2 MdmX PPI 60.7 | Mdm2-MdmX conf inactive | Granule exo CP1 inactive
Cn1cncc1C#Cc1c(-c2ccc(S(C)(=O)=O)cc2)sc2ccccc12	Granule exo inh 102.9, Mdm2 MdmX PPI 64.7 | Mdm2-MdmX conf inactive | Granule exo CP1 97.0
O=C(/C=C/c1cccc([N+](=O)[O-])c1)N1CC[C@@]2(O)CCCC[C@H]2C1	none
CCOC(=O)c1c(NC(=O)CSc2nnnn2-c2ccccc2OCC)sc2c1CC(C)(C)NC2(C)C	Granule exo inh 65.0, Mdm2 MdmX PPI 57.6 | Mdm2-MdmX conf 41.5 | FLuc counter 73.0 | Granule exo CP1 62.7
CC(C)(C)C(=O)/C(=C/c1ccncc1)n1cncn1	ABHD5 PLIN5 PPI 29, Mdm2 MdmX PPI 100 | Mdm2-MdmX conf 100 | FLuc counter 51 | ABHD5-PLIN5 conf 51 | HNF4 counter 48
COc1ccc(OC)c(NC(=O)CN(Cc2ccc(F)cc2)C2CCCCC2)c1	Granule exo inh 76, Mdm2 MdmX PPI 52 | Mdm2-MdmX conf inactive | Granule exo CP1 inactive
CC#CC[N+](C)(C)CCCCCCCCCC	none
CCOC(=O)c1[nH]c2ccc(OC)cc2c1NC(=S)N1CCN(c2ccccc2)CC1	none
CCOc1ccccc1Nc1cc(C)nc2ccccc12	none (no result: UPR XBP1 act, Mdm2 MdmX PPI, CHOP UPR activ)
CCOC(=O)N1CCN(C(=O)c2cc3c(=O)n4ccccc4nc3s2)CC1	none
CC(=O)N1c2ccc(C)cc2C(c2ccccc2)CC1C (configuration not stated)	Granule exo inh 80.1, Mdm2 MdmX PPI 73.6 | Mdm2-MdmX conf inactive | FLuc counter 70.7 | Granule exo CP1 inactive
CC1=NN(c2ccccc2)C(=O)/C1=C/C=C/c1ccccc1	Granule exo inh inconclusive, ABHD5 PLIN5 PPI 25, Mdm2 MdmX PPI 65 | Mdm2-MdmX conf 52 | FLuc counter 49 | ABHD5-PLIN5 conf 98 | HNF4 counter 90
CCn1cc(C(=O)NCc2ccco2)c(=O)c2cc(S(=O)(=O)N3CCc4ccccc4C3)ccc21	none
CCCc1nc(C)cc(N2CCN(c3ccccc3)CC2)n1	none
CCOC(=O)c1c(NC(=O)COc2ccccc2OCC)sc2c1CC(C)(C)NC2(C)C	Granule exo inh 67.5, Mdm2 MdmX PPI 96.5 | Mdm2-MdmX conf inactive | FLuc counter 89.8 | Granule exo CP1 100.4
CCc1ncn(CCc2ccccc2OC)c1C(C)C	none (no result: UPR XBP1 act, Mdm2 MdmX PPI, CHOP UPR activ)
CCn1cc(C(=O)NCCCN2CCCC2)c(=O)c2cc(S(=O)(=O)N3CCc4ccccc4C3)ccc21	none
C#CCOCCOCCOCCNc1nc(N2CCN(C(=O)CCCCCCCCCCNC(=O)[C@H](CCCCN)n3cc(CCO)nn3)CC2)nc(N2CCN(C(=O)CCCCCCCCCCNC(=O)[C@H](CCCCN)n3cc(CCCC(=O)O)nn3)CC2)n1	none
COc1ccc2[nH]c3c(N4CCc5ccccc5C4)ncnc3c2c1	Granule exo inh 99.4, Mdm2 MdmX PPI 75.9 | Mdm2-MdmX conf 50.0 | FLuc counter 62.9 | Granule exo CP1 101.7

Screens: PubChem, several laboratories
